High-throughput results (PubChem)
BB579 growth dn: chemicals that inhibit yeast BB579 growth in restrictive medium (lifespan-shortening candidates); inhibition, % at 10 µM; S. cerevisiae BB579 growth, OD615, 48 h; 0.51% of 140,000 active;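 active = inhibition above a set limit, 3 SD over the mean compound inhibition, cut at about 44% in these data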
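Test system: DeaD yeast strain BB579 / Buffer or medium: restrictive glucose-based CSMM-D medium / Doses: single 10 µM dose / Schedule: 4 h cell preincubation, 48 h compound exposure, 30 °C humidified / Technique: culture absorbance at 615 nm / Controls: amphotericin B positive control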
Yeast life ext: yeast lifespan extension. S. cerevisiae growth with nicotinamide, OD615; deaD strain in restrictive glucose medium. inhibition of the nicotinamide effect, % at 10 µM. 0.68% of 130,000 active. AID 775;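 active = inhibition above a set limit, placed 3 SD over the median of all compounds, cut at about 26% in these data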
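assay system = DeaD-strain S. cerevisiae | measured by = absorbance at 615 nm | probe or stimulus = nicotinamide 1.5 mM | buffer or medium = CSMM-D glucose medium, restrictive | times = 48 h at 30 °C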
PostGolgi yeast: growth inhibition of a yeast mutant, post-Golgi transport screen. 0.9% of 98,000 active. inhibition, % at 10 µM. post-Golgi transport phenotypic cell assay;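 note: yeast cells grown in 1536-well plates; yeast grown about 18 h at 30C before absorbance read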
PostGolgi ctrl: growth of the yeast control strain, post-Golgi counter-screen; inhibition, % at 10 µM; 5% of 98,000 active; efflux-deficient yeast background strain, growth absorbance A615, 16 h
Hits are given with their value; . = inactive; / = not tested or not shown. The full list was thinned out, with hits kept by preference. Cut-off read from the data, not from the text of the source, unless noted: active = inhibition above about 30%; inactive = the rest.

SMILES	BB579 growth dn	Yeast life ext	PostGolgi yeast	PostGolgi ctrl
c1ccc(N2CCN(c3ncnc4sc5c(c34)CCC5)CC2)cc1	.	.	.	.
O=C(c1cc2sccc2n1Cc1ccc(F)cc1)N1CCN(c2nc3ccccc3s2)CC1	.	/	/	/
O=C(Nc1ccccc1)C1=C(O)CC(c2ccco2)CC1=Nc1ccccc1 (centres undefined)	.	.	69	31
O=C(CSc1nnc(-c2ccccc2)c(-c2ccccc2)n1)Nc1ccc(Br)cn1	.	.	/	/
CCOC(=O)c1cnc(-n2nc(C)cc2C)nc1NCCO	.	.	.	.
CSc1ccc(S(=O)(=O)Nc2ccc3c4c(cccc24)CC3)cc1	.	.	.	66
O=C(Nc1cc(Cl)cc(Cl)c1)c1cccc(OC(F)F)c1	.	.	59	33
Cc1ncc(C23CC4CC(CC(C4)C2)C3)[nH]1	.	151.9	.	.
COc1ccc(NC2=Nc3cccc4cccc2c34)cc1	.	.	/	/
OC(CN1c2ccccc2Sc2ccccc21)Cn1nnc2ccccc21 (centres undefined)	.	.	.	47.0
Cc1ccc(/C=C/C2=NN(Cc3ccccc3Cl)C(=O)CC2)cc1	.	.	.	41
COc1ccc(OCC(=O)Nc2ccccc2OC)cc1	.	.	.	.
Cc1ccc(OCCn2cc(Br)c(=O)[nH]c2=O)cc1	.	.	.	.
O=C1CC(C(=O)Nc2ccccc2)N=C(N2CCCCC2)N1 (centres undefined)	.	.	.	30.8
O=C(CSc1ncnc2sc3c(c12)CCCC3)N1CCC(c2noc3ccc(F)cc23)CC1	.	.	.	.
Cc1ccc(C2NC(=S)NC3=C2C(=O)CC(C)(C)C3)cc1 (centres undefined)	.	.	/	/
C=CCOc1c(Cl)cc(C2NC(=O)NC(C)=C2C(=O)OC)cc1Cl (centres undefined)	.	.	.	51
O=C(/C=C(\c1ccc(Cl)cc1)n1cncn1)c1ccc(Cl)cc1	.	.	.	.
CN(CC(=O)Nc1nc2ccccc2s1)S(=O)(=O)c1ccc(Cl)cc1	.	.	.	31.1
O=C(NCCc1ccccc1)N1c2ccccc2Sc2ccccc21	.	.	.	.
CCCCc1c(O)c2ccccc2[nH]c1=O	.	.	.	43.4
Cc1csc(N(C(=O)c2cccc(S(=O)(=O)N3CCCC3)c2)c2ccccc2)n1	.	.	.	.
O=C(COC(=O)c1ccccc1[N+](=O)[O-])c1ccc(C2CCCCC2)cc1	.	.	.	34
COc1ccc(N2CCN(C(CNC(=O)C(=O)NCCc3c[nH]c4ccccc34)c3ccco3)CC2)cc1 (centres undefined)	.	.	/	/
CCN(C(=O)CN1CCN(S(=O)(=O)c2cc(Cl)ccc2Cl)CC1)c1c(N)n(Cc2ccccc2)c(=O)[nH]c1=O	.	.	/	/
SMILES	BB579 growth dn	Yeast life ext	PostGolgi yeast	PostGolgi ctrl
CC(NC(=O)Cc1cccs1)C(c1cccs1)N1CCN(c2ccccc2F)CC1 (centres undefined)	.	.	.	36
COc1cc(NC(=S)NC(=O)CC(C)C)ccc1NC(=O)c1cc2ccccc2o1	.	.	/	/
O=C(N/N=C/c1cccs1)c1cc(-c2ccncc2)nc2ccccc12	.	.	/	/
CC(C)N(Cc1nc(-c2ccccc2)no1)C(=O)Cc1ccccc1	.	.	.	.
Cc1cc(SCC(=O)N2CCC(c3noc4ccc(F)cc34)CC2)nc2ccccc12	.	.	.	34
O=C(NC1CCCCC1)C(c1ccco1)N(Cc1cccnc1)C(=O)C1COc2ccccc2O1 (centres undefined)	.	.	.	30
CCOC(=O)c1cc2sccc2n1CCCN1C(=O)c2ccccc2C1=O	.	.	.	32
O=C(c1cc(Cl)ccc1Cl)N1CCN(c2ccccn2)CC1	.	.	.	.
Cc1ccc(OCC(=O)N/N=C/c2cn[nH]c2-c2ccc(Cl)c(Cl)c2)cc1	.	.	.	.
CCOC(=O)Cn1nnc2c(sc3nc4c(c(-c5ccc(Cl)cc5)c32)CCC4)c1=O	.	.	.	34
Cc1sc(NC(=O)C2CCCCC2C(=O)O)c(C(N)=O)c1-c1ccccc1 (centres undefined)	.	.	.	.
C=CCOc1c(Br)cc(CNc2ccc(NC(=O)C(C)C)c(OC)c2)cc1OCC	.	.	/	/
CC(C)C(=O)Nc1cccc(NC(=S)NC(=O)c2ccc(Cl)cc2)c1	.	.	.	.
Cc1cccn2c(/C=N/OCc3cccc(F)c3)c(-c3ccc(Cl)cc3)nc12	.	.	.	.
CCCc1nc(SCC(=O)N2CCC(Cc3ccccc3)CC2)c2c(=O)n(C)c(=O)n(C)c2n1	.	.	.	38
O=C1CCCN1CC(O)CS(=O)(=O)c1ccc(Cl)cc1 (centres undefined)	.	.	.	.
CCc1cc(C(c2ccc(F)cc2)N2CCOCC2)c(NC(=O)c2ccccc2)s1 (centres undefined)	.	.	32	.
C=CCc1c(C)c(C#N)c2nc3ccccc3n2c1NCCN(C)C	57	.	82	74
CCO/C=C/C(O)(CNC(=O)c1ccc(C(C)(C)C)cc1)C(F)(F)F (centres undefined)	.	.	/	/
CCCOC(=O)c1ccc(Oc2cn[nH]c2-c2ccc(OC)cc2O)cc1	69	.	.	43
CC1(C)OC2OC(C(=O)N/N=C/c3cc(Br)ccc3O)C3OC(C)(C)OC3C2O1 (centres undefined)	.	.	/	/
Cn1cnc([N+](=O)[O-])c1Oc1ccc2ccccc2c1	.	.	/	/
Cc1ccc(OCCOCCN(C)C)c(Cl)c1	.	.	/	/
COc1ccc(OC)c(NC(=O)c2nnn(Cc3ccccc3C)c2N)c1	.	.	.	34
Cc1cc(C(=O)CN2CCCC(C)C2)c(C)n1-c1ccc(F)cc1 (centres undefined)	.	.	/	/
SMILES	BB579 growth dn	Yeast life ext	PostGolgi yeast	PostGolgi ctrl
Cc1ccc(N(CC(=O)NC2CC3CCC2C3)S(C)(=O)=O)cc1C (centres undefined)	.	.	.	.
COC(=O)c1cc(NC(=O)CC2SC(=Nc3ccccc3)N(CCc3c[nH]c4ccccc34)C2=O)cc(C(=O)OC)c1 (centres undefined)	.	.	.	.
COC(=O)CSc1nc(N)c(C#N)c(-c2ccco2)c1C#N	.	.	.	31.7
O=c1c2ccccc2nc(/C=C/c2ccc([N+](=O)[O-])o2)n1CCCO	.	.	91.3	61.9
COc1ccc(/C=N\NC(=O)c2cc(O)c(O)c(O)c2)cc1CN1CCN(c2ccc(F)cc2)CC1	.	.	/	/
O=C(NCCCn1ccnc1)c1ccc2c(c1)OCCO2	.	.	.	47
Cc1ccc(NCC(=O)NNC2=NCCC2)c(C)c1	.	.	/	/
CN(C)S(=O)(=O)N1CCN(CC(O)COc2ccc3cc(Br)ccc3c2)CC1 (centres undefined)	.	.	.	41
CC(C)N(Cc1nc(-c2ccccc2)no1)C(=O)COc1ccccc1	.	.	.	.
CCN(CCCNC(=O)c1c(C)cc(=O)oc1C)c1ccccc1	.	.	.	.
COc1ccc(/C=C\C(=O)CC(O)(c2ccccc2)C(F)(F)F)cc1 (centres undefined)	.	.	.	38
S=C1NCCOCCNC(=S)NCCOCCOCCOCCN1	.	.	/	/
Cn1c(N)c(C(=O)COC(=O)CNS(=O)(=O)c2ccc(Cl)c(Cl)c2)c(=O)n(C)c1=O	.	.	/	/
CCOC(=O)C1=C(N)N2C(=O)C(C)SC2=C(C(=O)OCC)C1c1ccccc1 (centres undefined)	.	.	.	.
O=C(Nc1ccncc1)c1cccc(F)c1	.	.	.	32.3
CC1(C)Cc2c(cnn2-c2ccccc2)C(=O)/C1=N\NC(=O)c1ccccc1O	.	.	.	.
